Among the data in ChEMBL document CHEMBL1153725, “Tetrahydroquinoline derivatives as CRTH2 antagonists” (Bioorg Med Chem Lett, 2009) are IC50 values, retold here.

Each structure is given as a SMILES string. A value given as a limit tells only on which side of the number the result lay.

For assay [1], the system named is Eosinophil. In words: Inhibition of PGD2-induced human eosinophil shape change by flow cytometry. Format: functional, cell-based. In short, it runs like this: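 Enriched human eosinophils at 10^6 cells/mL in PBS with Ca2+/Mg2+, 0.1% BSA, 10 mM Hepes, 10 mM glucose. Antagonist or vehicle (0.05% DMSO) applied 10 min at room temperature, then 10 nM PGD2 for 10 min at 37 °C. Response expressed as % of maximal PGD2 response. Means of two experiments.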
In general terms: Flow cytometry measures light scatter and fluorescence of single cells or particles in a stream.

Assay [2] has as its target T1, Prostaglandin D2 receptor 2 (Homo sapiens, UniProt Q9Y5Y4).
T1 sequence (Q9Y5Y4 whole entry): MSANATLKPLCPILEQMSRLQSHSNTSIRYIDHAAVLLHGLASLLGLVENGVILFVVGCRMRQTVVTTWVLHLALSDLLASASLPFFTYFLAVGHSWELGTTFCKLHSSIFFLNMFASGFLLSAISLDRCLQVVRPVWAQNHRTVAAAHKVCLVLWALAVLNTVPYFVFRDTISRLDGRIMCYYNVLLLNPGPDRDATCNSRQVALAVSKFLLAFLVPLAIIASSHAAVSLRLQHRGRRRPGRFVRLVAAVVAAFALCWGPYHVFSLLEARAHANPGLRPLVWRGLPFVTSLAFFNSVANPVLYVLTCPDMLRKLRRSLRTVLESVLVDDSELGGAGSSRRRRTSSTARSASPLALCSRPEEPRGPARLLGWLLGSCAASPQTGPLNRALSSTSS
Nature of the assay: Displacement of [3H]PGD2 from human CRTH2 receptor expressed in 293 cells by scintillation counting in presence of 0.5% BSA. Format: cell-based, HEK293. The gist of the method:
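Whole-cell binding on 293 cells stably transfected with hCRTH2. [3H]-PGD2 incubated with cells plus increasing compound concentrations in binding buffer containing 0.5% BSA. Cells washed, bound label counted by scintillation, and the concentration giving 50% inhibition of binding taken as IC50. Means of three experiments.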
On the technique in general: Displacement assays read how much labelled ligand stays bound in the presence of the test substance.

The target of assay [3] is T2, Prostaglandin D2 receptor (Homo sapiens, UniProt Q13258).
T2 sequence (Q13258 whole entry): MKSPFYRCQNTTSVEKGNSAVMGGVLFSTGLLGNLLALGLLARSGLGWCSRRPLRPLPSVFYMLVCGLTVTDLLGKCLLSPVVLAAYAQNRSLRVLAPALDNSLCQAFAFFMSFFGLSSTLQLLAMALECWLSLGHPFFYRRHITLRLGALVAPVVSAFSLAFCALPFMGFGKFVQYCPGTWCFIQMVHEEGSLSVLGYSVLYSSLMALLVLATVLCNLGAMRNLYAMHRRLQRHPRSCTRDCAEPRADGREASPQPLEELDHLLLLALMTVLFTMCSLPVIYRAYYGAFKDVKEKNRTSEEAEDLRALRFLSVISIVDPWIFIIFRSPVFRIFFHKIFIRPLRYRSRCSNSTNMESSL
In words: Displacement of [3H]PGD2 from human DP receptor expressed in 293 cells by scintillation counting in presence of 0.5% BSA. Format: cell-based, HEK293. In short, it runs like this:
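hDP binding on stably transfected 293 cells. [3H]-PGD2 incubated with 293(hDP) cells and increasing compound concentrations in buffer with 0.5% BSA. After washing, remaining bound radioligand counted by scintillation, and IC50 read as the concentration giving 50% inhibition. Means of three experiments.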

Assay [4] addresses T1, Prostaglandin D2 receptor 2. Nature of the assay: Displacement of [3H]PGD2 from human CRTH2 receptor expressed in 293 cells by scintillation counting in presence of 50% human plasma. The class given is cell-based, HEK293. The gist of the method: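 Whole-cell binding on 293 cells stably transfected with hCRTH2, run in binding buffer containing 50% human plasma. [3H]-PGD2 incubated with cells and rising compound concentrations. After washing, cell-bound label measured by scintillation counting, and IC50 taken as the concentration halving binding. Means of three experiments.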

One may read the IC50 as the concentration that inhibits the measured activity by half.

Take `C[C@H]1C[C@@H](N(C(=O)CCC(=O)O)c2ccccc2)c2ccccc2N1C(=O)c1ccccc1`: the IC50 in assay [1] was 0.77 nM; in assay [2], 3 nM; in assay [3] it was greater than 10000 nM; in assay [4], 9 nM.
On to `CC(=O)N(c1ccccc1)[C@@H]1C[C@H](C)N(C(=O)c2ccccc2)c2ccccc21`, for which the IC50 is 141 nM in assay [1], 17 nM in assay [2], greater than 10000 nM in assay [3] and 440 nM in assay [4].
`CC(=O)N(c1ccccc1)[C@H]1C[C@@H](C)N(C(=O)c2ccccc2)c2ccccc21`: the IC50 was 420 nM in assay [2] and greater than 10000 nM in assay [4].
Consider `C[C@@H]1C[C@H](N(C(=O)CCC(=O)O)c2ccccc2)c2ccccc2N1C(=O)c1ccccc1`, for which the IC50 was 400 nM in assay [2] and 39 nM in assay [4].
`CC(=O)N(c1ccccc1)C1CC(C)Nc2ccccc21` (racemic): the IC50 in assay [2] is greater than 50000 nM.
For the compound `CC(=O)NC1CC(C)N(C(=O)c2ccccc2)c2ccccc21` (racemic), in assay [2], the half-maximal inhibitory concentration (IC50) is 3620 nM.
Still for that read-out and setting: the result for `CCN(C(C)=O)C1CC(C)N(C(=O)c2ccccc2)c2ccccc21` (racemic) reads 250 nM; that for `CC(=O)N(Cc1ccccc1)C1CC(C)N(C(=O)c2ccccc2)c2ccccc21` (racemic), 430 nM.
In the case of `CC(=O)N(c1ccccc1)C1CC(C)N(Cc2ccccc2)c2ccccc21` (racemic), the IC50 in assay [2] stood at 200 nM.
Regarding `CC(=O)N(c1ccccc1)C1CC(C)N(C(=O)Cc2ccccc2)c2ccccc21` (racemic), the IC50 in assay [2] was 1750 nM.
In the case of `CC(=O)N(c1ccccc1)C1CC(C)N(C(=O)OCc2ccccc2)c2ccccc21` (racemic), the IC50 in assay [2] was found to be 910 nM.
Consider `CC(=O)N(c1ccccc1)C1CC(C)N(C(=O)/C=C/c2ccccc2)c2ccccc21` (racemic), for which the IC50 in assay [2] turned out to be 210 nM.
Take `CC1CC(Nc2ccccc2)c2ccccc2N1C(=O)c1ccccc1` (racemic): the IC50 in assay [2] is greater than 50000 nM.
`CCN(c1ccccc1)C1CC(C)N(C(=O)c2ccccc2)c2ccccc21` (racemic): the IC50 in assay [2] amounted to 3170 nM.
Same read-out and setting: for `CC1CC(N(c2ccccc2)S(=O)(=O)c2ccccc2)c2ccccc2N1C(=O)c1ccccc1` (racemic) the value was 5500 nM.
On to `CC1CC(N(C(=O)c2ccccc2)c2ccccc2)c2ccccc2N1C(=O)c1ccccc1` (racemic), for which the IC50 in assay [2] was found to be 105 nM.
In the case of `CC(=O)N(c1ccccc1)C1CC(C)N(C(=O)c2ccc(OC(F)(F)F)cc2)c2ccccc21` (racemic), the IC50 is 26 nM in assay [2] and greater than 10000 nM in assay [4].
With `CC(=O)N(c1ccccc1)C1CC(C)N(C(=O)c2ccc(Oc3ccccc3)cc2)c2ccccc21` (racemic), the concentration for half-maximal inhibition (IC50) in assay [2] worked out at 13 nM.
Regarding `COc1ccc(C(=O)N2c3ccccc3C(N(C(C)=O)c3ccccc3)CC2C)cc1` (racemic), the IC50 in assay [2] was determined as 28 nM; in assay [4] it was 130 nM.
`CC(=O)N(c1ccccc1)C1CC(C)N(C(=O)c2ccc(Cl)cc2)c2ccccc21` (racemic): the IC50 in assay [2] was 93 nM.
For `CC(=O)N(c1ccccc1)C1CC(C)N(C(=O)c2ccc(C(C)(C)C)cc2)c2ccccc21` (racemic), the IC50 in assay [2] came to 34 nM.
As for `CC(=O)N(c1ccccc1)[C@@H]1C[C@H](C)N(C(=O)c2ccccc2)c2ccccc21` (racemic), the values for the IC50 in assay [2] and in assay [4] were 43 nM and 1050 nM, respectively.
For `CC(=O)N(c1ccccc1)[C@H]1C[C@H](C)N(C(=O)c2ccccc2)c2ccccc21` (racemic), the IC50 in assay [2] was greater than 10000 nM.
Regarding `CC1CC(N(C(=O)CC(=O)O)c2ccccc2)c2ccccc2N1C(=O)c1ccccc1` (racemic), in assay [2], the IC50 amounted to 540 nM.
`CC1CC(N(C(=O)CCCC(=O)O)c2ccccc2)c2ccccc2N1C(=O)c1ccccc1` (racemic): the IC50 in assay [2] was found to be 22 nM.
In the case of `CC1CC(N(C(=O)/C=C/C(=O)O)c2ccccc2)c2ccccc2N1C(=O)c1ccccc1` (racemic), the IC50 in assay [2] came to 2280 nM.
Still for that read-out and setting: for `CC1CC(N(C(=O)c2cccc(C(=O)O)c2)c2ccccc2)c2ccccc2N1C(=O)c1ccccc1` (racemic) the value was 40300 nM; for `CC(=O)N(c1ccccc1)C1CC(C)N(C(=O)c2ccccc2C)c2ccccc21` (racemic), 1420 nM; for `CCCCC(=O)N1c2ccccc2C(N(C(C)=O)c2ccccc2)CC1C` (racemic), 1460 nM.
As for `CC(=O)N(c1ccccc1)C1CC(C)N(S(=O)(=O)c2ccccc2)c2ccccc21` (racemic), in assay [2], the IC50 amounted to 62000 nM.
With `CC(=O)N(c1ccccc1)C1CC(C)N(C(=O)c2cccc(C)c2)c2ccccc21` (racemic), the IC50 in assay [2] was 74 nM.
Same read-out and setting: for `CC(=O)N(c1ccccc1)C1CC(C)N(C(=O)c2ccc(C)cc2)c2ccccc21` (racemic) the value was 41 nM.
Turning to `CCCCC(=O)N(c1ccccc1)C1CC(C)N(C(=O)c2ccccc2)c2ccccc21` (racemic), in assay [2], the IC50 is 64 nM.
As for `CC1CC(N(C(=O)CCC(=O)O)c2ccccc2)c2ccccc2N1C(=O)c1ccccc1` (racemic), the IC50 turned out to be 5 nM in assay [2] and 28 nM in assay [4].
`CC1CC(N(C(=O)CCC(=O)ON)c2ccccc2)c2ccccc2N1C(=O)c1ccccc1` (racemic): the IC50 in assay [2] amounted to 29 nM.
The same measure, in the same setting: the result for `CC(=O)N(c1ccccc1)C1CC(C)N(C(=O)c2ccc(C)c(C)c2)c2ccccc21` (racemic) reads 92 nM.
